From ChEMBL document CHEMBL4732155 (Eur J Med Chem, 2021)
Active and inactive are the calls of the source. No cut-off for these calls is given here.

Columns and labels:
[1] = Inhibition of yeast Cdc48 assessed as reduction in ATPase activity measured after 60 mins by biomol green reagent based assay; set-up: species or system Saccharomyces cerevisiae
In short: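 Incubation ran 60 min at room temperature and was stopped with Biomol Green. Phosphate was read as absorbance at 635 nm. IC50 came from an eight-dose titration, six replicates.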

[2] = Effect on CDK2AP1 expression in human HCT-116 cells at 15 uM measured after 6 hrs by LC-MS/MS analysis relative to control; format: functional
In short: (§1)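 HCT116 cells treated 6 h with DMSO, 15 μM or 30 μM compound, then pelleted. Peptides (1 μg) separated on a 25 cm C18 nano-column with a 136 min gradient and analysed by label-free LC-MS/MS on an Orbitrap Eclipse. Searched against the UniProt human database and quantified from normalized abundance. Two independent biological replicates per group; log2 fold change versus DMSO, p < 0.05.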

[3] = Effect on ZFAND1 expression in human HCT-116 cells at 15 uM measured after 6 hrs by LC-MS/MS analysis relative to control; format: functional; in short: as §1
[4] = biological target: T1, Transitional endoplasmic reticulum ATPase (Homo sapiens, UniProt P55072); assay: Irreversible inhibition of p97 in human HeLa cells assessed as reduction in p97-dependent reporter substrate UbG76V-GFP degradation preincubated followed by washout and measured after 17 hrs by luciferase reporter gene assay; format: cell-based; conditions: in the assay text read “GFP fluorescence assay” for “luciferase reporter gene assay”
In short: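 HeLa cells expressing UbG76V-GFP/ODD-Luc, 5000 cells/well in DMEM with 2.5% FBS. Pretreated with 4 μM MG132 for 60 min at 37 °C, PBS-washed, then given cycloheximide plus compound for 120 min. After washout, GFP decay followed in cycloheximide for an additional 17 h. GFP read by high-content imaging; luciferase read with D-luciferin; quadruplicates.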
Target sequence in this assay (P55072 2-806 limits assumed): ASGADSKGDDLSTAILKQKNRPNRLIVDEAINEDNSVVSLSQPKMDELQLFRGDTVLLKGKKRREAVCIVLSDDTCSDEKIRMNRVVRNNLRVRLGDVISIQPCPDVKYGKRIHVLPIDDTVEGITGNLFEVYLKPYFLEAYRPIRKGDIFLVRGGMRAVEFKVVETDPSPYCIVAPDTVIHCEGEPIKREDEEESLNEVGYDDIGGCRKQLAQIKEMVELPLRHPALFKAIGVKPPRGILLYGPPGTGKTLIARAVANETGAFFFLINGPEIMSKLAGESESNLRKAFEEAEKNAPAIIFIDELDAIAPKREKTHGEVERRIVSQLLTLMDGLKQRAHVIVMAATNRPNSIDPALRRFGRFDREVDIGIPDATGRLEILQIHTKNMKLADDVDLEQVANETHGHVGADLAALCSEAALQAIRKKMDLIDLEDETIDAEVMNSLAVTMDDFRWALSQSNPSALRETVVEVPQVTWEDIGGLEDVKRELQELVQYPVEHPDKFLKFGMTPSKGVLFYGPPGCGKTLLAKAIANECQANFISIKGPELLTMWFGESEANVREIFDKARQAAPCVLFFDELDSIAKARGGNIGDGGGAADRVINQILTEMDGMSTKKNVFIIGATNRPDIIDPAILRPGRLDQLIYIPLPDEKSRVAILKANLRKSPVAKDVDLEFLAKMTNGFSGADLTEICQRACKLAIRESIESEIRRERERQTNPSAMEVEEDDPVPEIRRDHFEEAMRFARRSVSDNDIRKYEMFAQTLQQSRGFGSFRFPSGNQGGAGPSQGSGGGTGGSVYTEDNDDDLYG

[5] = Effect on STIM1 expression in human HCT-116 cells at 15 uM measured after 6 hrs by LC-MS/MS analysis relative to control; format: functional; in short: as §1
[6] = Effect on BRCC3 expression in human HCT-116 cells at 15 uM measured after 6 hrs by LC-MS/MS analysis relative to control; format: functional; in short: as §1
[7] = biological target: T1, Transitional endoplasmic reticulum ATPase; assay: Inhibition of p97 (unknown origin) expressed in HEK293 cells co-expressing TCRalpha-GFP assessed as reduction in ERAD-dependent reporter substrate TCRalpha-GFP degradation at 10 uM incubated for 60 to 120 mins by immunoblotting analysis; format: cell-based; conditions: time lower 60.0 min, time upper […]
In short: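 HEK293 cells stably expressing TCRα-GFP pretreated with 4 μM MG132 for 1 h and washed. Then incubated with 50 μM cycloheximide plus 10 μM compound for 60 or 120 min before harvest. Immunoblotted with anti-GFP, with anti-p97 as loading control.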
Target sequence in this assay (P55072 2-806 limits assumed): as above

[8] = Effect on AP2M1 expression in human HCT-116 cells at 15 uM measured after 6 hrs by LC-MS/MS analysis relative to control; format: functional; in short: as §1
[9] = Effect on LAMP1 expression in human HCT-116 cells at 15 uM measured after 6 hrs by LC-MS/MS analysis relative to control; format: functional; in short: as §1
[10] = Effect on STIM1 expression in human HCT-116 cells at 30 uM measured after 6 hrs by LC-MS/MS analysis relative to control; format: functional; in short: as §1
[11] = Effect on ZFAND1 expression in human HCT-116 cells at 30 uM measured after 6 hrs by LC-MS/MS analysis relative to control; format: functional; in short: as §1
[12] = Effect on GOLGA3 expression in human HCT-116 cells at 15 uM measured after 6 hrs by LC-MS/MS analysis relative to control; format: functional; in short: as §1
[13] = Effect on PLEC expression in human HCT-116 cells at 30 uM measured after 6 hrs by LC-MS/MS analysis relative to control; format: functional; in short: as §1
[14] = biological target: T1, Transitional endoplasmic reticulum ATPase; assay: Inhibition of His6-tagged p97 (unknown origin) expressed in Escherichia coli BL21 (DE3) assessed as reduction in ATPase activity measured after 60 mins in presence of DTT by biomol green reagent based assay
In short: (§2)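 His6-p97 expressed in E. coli BL21(DE3), purified by Ni-NTA and gel filtration (500–600 kDa fractions, ≥95% pure). Phosphate read by Biomol Green at 635 nm. Eight-dose titrations; IC50 from six replicates. Thiol tests added DTT or cysteine during preincubation.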
Target sequence in this assay (P55072 2-806 limits assumed): as above

[15] = biological target: T1, Transitional endoplasmic reticulum ATPase; assay: Inhibition of p97 in human HeLa cells assessed as reduction in proteasomal turnover of p97-dependent reporter substrate UbG76V-GFP incubated for 120 mins by GFP fluorescence imaging
Target sequence in this assay (P55072 whole entry): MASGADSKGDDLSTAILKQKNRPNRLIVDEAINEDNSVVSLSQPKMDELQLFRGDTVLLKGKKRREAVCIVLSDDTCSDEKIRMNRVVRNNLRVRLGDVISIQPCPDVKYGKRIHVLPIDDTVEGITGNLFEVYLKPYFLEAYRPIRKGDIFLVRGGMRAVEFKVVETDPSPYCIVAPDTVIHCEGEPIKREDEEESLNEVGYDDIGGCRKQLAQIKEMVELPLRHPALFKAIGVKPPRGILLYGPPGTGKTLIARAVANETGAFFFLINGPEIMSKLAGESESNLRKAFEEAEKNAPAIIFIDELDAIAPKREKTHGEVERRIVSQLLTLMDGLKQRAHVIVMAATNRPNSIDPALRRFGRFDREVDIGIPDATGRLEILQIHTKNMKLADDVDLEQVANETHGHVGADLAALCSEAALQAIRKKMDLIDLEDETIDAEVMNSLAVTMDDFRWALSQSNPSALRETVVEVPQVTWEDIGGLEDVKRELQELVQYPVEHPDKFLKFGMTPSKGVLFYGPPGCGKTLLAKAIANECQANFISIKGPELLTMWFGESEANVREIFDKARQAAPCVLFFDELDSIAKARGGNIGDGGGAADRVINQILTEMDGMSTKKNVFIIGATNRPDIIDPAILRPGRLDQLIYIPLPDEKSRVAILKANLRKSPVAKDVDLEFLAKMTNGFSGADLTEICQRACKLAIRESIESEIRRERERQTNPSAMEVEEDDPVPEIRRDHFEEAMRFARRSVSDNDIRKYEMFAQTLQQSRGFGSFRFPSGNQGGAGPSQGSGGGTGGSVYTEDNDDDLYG

[16] = Effect on BRCC3 expression in human HCT-116 cells at 30 uM measured after 6 hrs by LC-MS/MS analysis relative to control; format: functional; in short: as §1
[17] = Effect on GOLGA3 expression in human HCT-116 cells at 30 uM measured after 6 hrs by LC-MS/MS analysis relative to control; format: functional; in short: as §1
[18] = Effect on KNTC1 expression in human HCT-116 cells at 30 uM measured after 6 hrs by LC-MS/MS analysis relative to control; format: functional; in short: as §1
[19] = biological target: Transitional endoplasmic reticulum ATPase (Homo sapiens, UniProt P55072, C522A); assay: Inhibition of His6-tagged p97 C522A mutant (unknown origin) expressed in Escherichia coli BL21 (DE3) assessed as reduction in ATPase activity measured after 60 mins by biomol green reagent based assay; in short: as §2
Chain of Transitional endoplasmic reticulum ATPase (Homo sapiens, UniProt P55072, C522A) (P55072 2-806 C522A limits assumed): as the sequence (P55072 2-806 limits assumed) above, with C521A counted along it

[20] = Inhibition of proteasomal turnover of p97-independent ODD-luciferase reporter substrate in human HeLa cells incubated for 120 mins by luciferase reporter gene assay; format: functional, cell-based; conditions: 2 h
In short: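 HeLa cells co-expressing UbG76V-GFP and ODD-Luc were seeded at 5000/well in clear DMEM with 2.5% FBS. They were pretreated with 4 μM MG132 for 60 min at 37 °C, washed with PBS, then given cycloheximide plus compound for 120 min at 37 °C and washed. GFP was read by high-content confocal imaging, then luminescence after 10 min with D-luciferin at r.t. IC50 was fitted from quadruplicates.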

HCT-116 = assay: Antiproliferative activity against human HCT-116 cells after 48 hrs by celltiter-glo luminescence assay; format: functional, cell-based; conditions: HCT-116, 48 h
[21] = Inhibition of yeast Cdc48 T532C mutant assessed as reduction in ATPase activity measured after 60 mins by biomol green reagent based assay; set-up: species or system Saccharomyces cerevisiae
In short: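 Yeast Cdc48 ATPase activity with 200 μM ATP in Tris pH 7.4 buffer containing MgCl2, EDTA, TCEP and Triton X-100, 60 min at room temperature. Biomol Green read at 635 nm. Eight-dose titration; IC50 from six replicates.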

[22] = Effect on SQSTM1 expression in human HCT-116 cells at 15 uM measured after 6 hrs by LC-MS/MS analysis relative to control; format: functional; in short: as §1
[23] = Effect on KEAP1 expression in human HCT-116 cells at 15 uM measured after 6 hrs by LC-MS/MS analysis relative to control; format: functional; in short: as §1
[24] = Effect on CDK2AP1 expression in human HCT-116 cells at 30 uM measured after 6 hrs by LC-MS/MS analysis relative to control; format: functional; in short: as §1

`C=CC(=O)Nc1ncnc2c1c(-c1ccccc1)nn2C(C)(C)C` gave an IC50 [1] of 376 µM, a log2FC [2] of -0.48 and a log2FC [3] of 0.49. For the same compound, the inhibition [4] was “Active”, the log2FC [5] was 1.49 and the log2FC [6] was 0.94. For the same compound, the inhibition [7] was “Active”, the log2FC [8] was -0.33 and the log2FC [9] was -0.59. It also gave a log2FC [10] of 1.65, a log2FC [11] of 0.42 and a log2FC [12] of -0.36. For the same compound, the log2FC [13] was 0.58, the inhibition [14] was “Active” and the IC50 [15] was 1.6 µM. It also gave a log2FC [16] of 0.83, a log2FC [17] of -0.7 and a log2FC [18] of -0.87. For the same compound, the IC50 [19] was 110 µM, the IC50 [20] was 35 µM and the IC50 (HCT-116) was 2.7 µM. The IC50 [21] was 14 µM, the log2FC [22] was 0.42 and the log2FC [23] was -0.46. For the same compound, the log2FC [24] was -0.47.
